Source: PubChem (Broad Institute)
Most compounds without a hit are left out; they make up all but 3% or so of the library.
MITF TRPM1 HTS: activators of MITF-driven TRPM1 promoter reporter, primary screen, cell-based, SK-MEL-5, luciferase, single point; SK-MEL-5 TRPM1-promoter luciferase, 24 h; % of positive control, neutral wells = 0; AID 588334, 2011; activation, % at 12.5 µM; 0.75% of 300,000 active;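 active means mean activation of at least 80% with every replicate also reaching 80%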;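 further: 0% = neutral control wells and 100% = parthenolide positive control wells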
Casp6 inh: human caspase-6 inhibitors, primary screen, biochemical, VEID-R110 fluorescence, single point, set 2 | purified caspase-6, Z-VEID-R110 cleavage fluorescence | inhibition, % at 12.5 µM | 0.53% of 350,000 active | AID 686996, 2013;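 active means mean inhibition across replicates at least about 35%, with every replicate also reaching that limit, limit read from the data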;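 further: 0% = median of neutral control wells and 100% = no fluorescence left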
Wnt act: Wnt/beta-catenin pathway activators, primary screen, cell-based, plate reader, single point; Wnt/beta-catenin reporter cell assay, activator; activation, % at 9.35 µM; 1.2% of 300,000 active; AID 743398, 2014; in the data active means activation above about 30%, passing the limit was not always enough;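 further: 0% = neutral control wells and 100% = positive control wells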
NSD2 HMT inh: NSD2 histone methyltransferase inhibitors, primary screen, biochemical, AlphaScreen, single concentration, set 2. NSD2 peptide methylation, 120 min. 0.54% of 310,000 active. inhibition, % at 12.5 µM; in the data active means inhibition above about 50%
esBAF inh: Bmi1 luciferase reporter increase in mESCs, primary screen, esBAF inhibitor project, mouse ES cells, Bmi1 luciferase knock-in, single point. reporter increase, % at 12.5 µM. 24 h; 100% = twice the neutral-well signal. AID 602393, 2012. 2% of 350,000 active; in the data active means activation above about 40%;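 further: 0% = median of the plate's neutral control wells and 100% = double that signal; a rise in the Bmi1 reporter signal indicates esBAF inhibition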
XiGFP reactiv: activators of inactive X chromosome reactivation, primary screen, imaging, XiGFP fibroblasts, GFP high-content imaging, set 2. XiGFP mouse fibroblasts, % GFP-positive cells imaging, 3 d; cells co-treated with 5-aza-dC sensitizer; scaled so ellipticine positive control = 100%. activation, % at 7.58 µM. 0.055% of 360,000 active;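 active means mean normalized replicate activation at least 10% and every replicate at or above 10%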;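 further: 0% = median of on-plate neutral control wells and 100% = ellipticine 6 µM median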
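System: SV40-immortalized XiGFP fibroblast cells, line 68-5-11 / Incubation: 3-day compound exposure, then 15 min fixation at room temperature / Compound: single concentration per compound, delivered by pin transfer / Buffer or medium: DMEM plus 5-aza-dC sensitizer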
Alpha artifact: AlphaScreen signal interference with preloaded methylated product, dose response, artefact control for NSD2 inhibitor project, biochemical, cherry-picked samples; shares compounds with NSD2 HMT inh; AlphaScreen artifact counterscreen, preloaded methylated H4 peptide; AC35, µM (doses to about 10 µM), inactives show top-dose activity change, negative = signal loss; 9.4% of 1,500 active; call rule not given here
Starred values were filed as active, the others as inactive; x = not tested or not shown.

SMILES	MITF TRPM1 HTS	Casp6 inh	Wnt act	NSD2 HMT inh	esBAF inh	XiGFP reactiv	Alpha artifact
COc1ccc(S(=O)(=O)N[C@H]2C=C[C@@H](CC(=O)NCCc3ccncc3)O[C@H]2CO)cc1	x	-7.8	x	x	4.9	-0.2	x
C[C@H]1CN([C@@H](C)CO)C(=O)c2cccc(NC(=O)Nc3ccc4c(c3)OCO4)c2O[C@@H]1CN(C)Cc1ccc(Oc2ccccc2)cc1	x	1.1	x	x	9.1	0.2	x
CCc1nnc(NC(=O)COc2ccc3c(c2)OCO3)s1	19.9	-0.3	-3.1	99.9*	22.2	-0.1	-1.4%
CO[C@H]1CN(C)C(=O)c2cc(NC(=O)C3CC3)ccc2OC[C@H](C)N(Cc2ccccc2)C[C@@H]1C	x	-0.2	x	x	3.5	0.2	x
O=C(/C=C/c1cccs1)Nc1nncs1	61.3	0.4	15.7	-1.6	x	-0.1	x
COc1ccc(/C=N/Nc2ccccn2)cc1OC	x	-2.0	-0.3	7.4	x	0.0	x
CSC1=NSC2=NC(=O)/C(=C/c3coc4ccccc4c3=O)C(=N)N12	-12.1	15.6	7.7	74.9*	13.5	0.0	0.2%
O=Cc1cc([B-](F)(F)F)cs1	x	16.0	-3.4	x	x	-0.1	x
O=C(C[C@@H]1C=C[C@@H](NC(=O)C2CCOCC2)[C@@H](CO)O1)Nc1nccs1	x	0.8	x	x	x	0.3	x
CC(C)CC#Cc1cnc2c(c1)C(=O)N([C@H](C)CO)C[C@H](C)[C@@H](CN(C)C(=O)c1cnccn1)O2	x	0.9	x	x	-2.4	-1.0	x
COc1cc(C(=O)Oc2cccc(/C=N/NC(=O)c3cccnc3)c2)cc(OC)c1OC	-18.5	-5.1	-1.9	97.9*	7.7	0.1	-1.1%
CC1CCCCC12NC(=O)N(CC(=O)NC(=O)NCc1ccco1)C2=O (configuration not stated)	-7.8	x	x	121.3*	-3.6	x	4.7%
CCc1ccccc1NC(=O)CSc1ccsc1[N+](=O)[O-]	-0.3	x	-3.2	0.0	x	0.0	x
CNCc1ccccc1Sc1ccc(O)c(O)c1	-17.7	7.0	0.1	63.8*	x	-0.1	-7.6%
COc1ccccc1CN1CC2(C1)[C@@H](c1ccccc1)[C@@H](CO)N2Cc1ccccc1	x	x	x	x	x	-0.1	x
COC(=O)c1nn(C)c(=O)[nH]c1=O	13.0	3.9	-4.5	51.1*	0.6	-0.2	0.5%
Cc1c(C)n(Cc2ccccc2)c2ccc(C(=O)OCCN(C)C)cc12	39.8	-14.6	-1.5	50.5*	-8.6	0.0	-18.8%
O=c1[nH]c(CSc2ccccn2)nc2c1cnn2-c1ccccc1	31.7	x	9.5	0.1	x	-0.4	x
C/C(=N\NC(N)=O)c1ccccc1	7.7	-3.1	-0.1	-2.0	x	-0.1	x
CNS(=O)(=O)c1cccc(C(=O)Nc2cccnc2)c1	x	x	x	-1.2	0.7	x	x
CN(Cc1nc2ccccc2c(=O)[nH]1)C(=O)c1cc2c(s1)CCCCC2	1.1	-4.0	-1.1	51.6*	3.4	0.1	-1.5%
CN(C)c1ccc(/C=C2/C[N+](C)(C)C/C(=C/c3ccc(N(C)C)cc3)C2=O)cc1	x	8.2	2.1	66.2*	x	0.3	9.46µM*
Nc1nnc2c(n1)CCCC2	x	x	x	58.4*	-11.0	x	7.2%
CCOC(=O)c1c(C)[nH]c(NC(=O)NNC(=O)c2ccccc2Cl)c1C	9.2	-1.4	-2.2	-10.6	6.2	0.0	x
CC=Cc1ccc2n(c1=O)C[C@@H]1[C@@H](CO)[C@H](C(=O)N3CCCCC3)N(C(=O)CC)[C@H]21 (mixture of isomers)	x	-3.0	x	x	-2.4	0.3	x
SMILES	MITF TRPM1 HTS	Casp6 inh	Wnt act	NSD2 HMT inh	esBAF inh	XiGFP reactiv	Alpha artifact
COCCNc1oc(-c2ccc(F)cc2)nc1C#N	26.9	x	6.5	5.6	24.1	x	x
COc1ccc2c3c([nH]c2c1)[C@H](CO)N(C(=O)c1ccc(F)cc1)CC31CN(C(=O)CC2CC2)C1	x	-2.1	x	x	x	0.2	x
CCOc1cc(C(=O)NCC(=O)N2CCC3(CC2)NCCc2[nH]cnc23)cc(OCC)c1OCC	-10.4	-1.1	-0.8	56.2*	-11.8	0.0	-0.4%
O=C(O)c1ccccc1NS(=O)(=O)c1ccc2ccccc2c1	-2.6	8.5	4.2	52.1*	10.1	-0.1	-1.4%
COc1ccc([N+](=O)[O-])c(C=CC(=O)c2ccccn2)c1	x	2.4	6.6	-1.5	x	0.0	x
O=C(NCc1cccnc1)c1ccc2c(c1)OCO2	-1.7	2.6	-0.7	66.4*	-0.3	x	-2.5%
CSc1nnc2c(n1)OC=Nc1ccccc1-2	-18.6	x	x	67.3*	2.1	x	-5.4%
Cc1ccc2c(c1C)-c1c(ccc(C)c1C)C(=O)C2=O	x	7.7	-9.7	85.2*	x	2.7	-7.5%
O=C(COC(=O)c1cc(S(=O)(=O)N2CCOCC2)ccc1F)c1ccc[nH]1	-0.4	x	-10.8	69.3*	x	0.1	-4.2%
CN1CCN(C(=O)C[C@@H]2C[C@H]3c4cc(NC(=O)Nc5ccccc5)ccc4O[C@H]3[C@@H](CO)O2)CC1	x	x	x	x	-2.9	0.0	x
CC(C)C#Cc1ccc2c(c1)O[C@@H](CN(C)C(=O)C1CCCCC1)[C@H](C)CN([C@H](C)CO)S2(=O)=O	x	x	x	x	2.6	-1.0	x
Cc1onc(-c2c(Cl)cccc2Cl)c1C(=O)ONC(=O)c1cc(C(F)(F)F)cc(C(F)(F)F)c1	-2.3	-5.1	-1.2	59.2*	3.7	0.2	-0.4%
COCCN(C(=O)CCC(=O)Nc1cc(C)on1)C(C(=O)NC(C)(C)C)c1ccccc1Cl (configuration not stated)	-4.2	-0.8	-0.8	139.7*	-0.7	0.0	-5.8%
COc1cc(/C=C2\SC(N)=NC2=O)cc(Cl)c1O	-2.4	1.1	3.3	67.7*	-2.8	0.0	-3.8%
O=C1[C@H](Cc2ccc(C(F)(F)F)cc2)CCn2cc(nn2)COC[C@H]2CCCCN12	x	x	x	x	x	0.0	x
CC(=O)c1cccc(NC(=O)c2csc(-n3nc(C)cc3C(F)(F)F)n2)c1	8.1	x	x	125.5*	x	x	0.6%
Nc1c(Br)cc(Br)c2c1[nH]c(=O)c1ccccc12	x	38.8*	-8.1	73.1*	x	0.5	-7.7%
O=C(Cn1cnc2c(cnn2-c2ccccc2)c1=O)OCc1ccccc1	x	x	x	94.9*	33.7	x	4.6%
C[C@H](CO)N1C[C@H](C)[C@H](CN(C)S(=O)(=O)c2ccc(F)cc2)Oc2ccc(NC(=O)NC3CCCCC3)cc2CC1=O	x	0.4	x	x	6.0	-1.1	x
Cc1c(CN(C)C)c2c(n1Cc1ccccc1)C(=O)c1ccccc1-2	25.0	x	x	92.7*	-2.0	x	5.73µM*
